Experimental data from different studies.
Each line is one published result; the experiments were not run side by side.
Target: Mitogen-activated protein kinase kinase kinase 10 (MAP3K10, Homo sapiens, UniProt Q02779)

| Compound | observed | method | concentration | remaining binding |
| --- | --- | --- | --- | --- |
| C[C@H](c1cccc(C#N)c1)n1cc(Cl)cc(C(N)=O)c1=N | cell-free assay | competition with immobilised ligand | 1 µM | 100% |
| O=C(c1ccc(Nc2ncc(Cl)c(-c3cc4ccccc4s3)n2)cc1)N1CCC(N2CCCC2)CC1 | binding | competition with immobilised ligand | 1 µM | 3.5% |
| CC1CCCN1c1nccc(-c2cnn3ncccc23)n1 (stereo not drawn) | binding |  | 1 µM | 100% |
| COc1cnc(Nc2cccc(S(N)(=O)=O)c2)nc1N1CCN(c2ccccc2)C(=O)C1 | binding | competition with immobilised ligand | 1 µM | 79% |
| C[C@H]1CCN(c2nccc(-c3cnn4ncccc34)n2)C1 | binding |  | 1 µM | 100% |
| c1ccc(N2CCN(Cc3nc4ccccc4[nH]3)CC2)nc1 | binding | competition with immobilised ligand | 1 µM | 93% |
| CN(C)c1ncc(F)c(-c2cnn3ncccc23)n1 | binding |  | 1 µM | 100% |
| C[C@@H](c1ccc(-n2cnc3c(N)ncnc32)cc1)N1CCc2nn(C)c(Cc3ccccc3)c2C1=O | binding | competition with immobilised ligand | 0.1 µM | 82% |
| COc1ncc2cc3ccccc3nc2c1C#N | cell-free assay | competition with immobilised ligand | 5 µM | 79% |
| Cc1c(NC(=O)c2cc(C(N)=O)nc3cc(F)ccc23)c(C(F)(F)F)nn1Cc1ccc(C#N)cc1 | cell-free assay | competition with immobilised ligand | 1 µM | 92% |
| CN(c1nccc(-c2cnn3ncccc23)n1)C1CC1 | binding |  | 1 µM | 76% |
| Cc1cc(-n2nc(Cc3cc(F)cc(C(F)(F)F)c3)nc2C)ccc1C(N)=O | cell-free assay | competition with immobilised ligand | 1 µM | 95% |
| O=C(NCCCN1CCOCC1)c1ccc(Nc2ncc(Cl)c(-c3ccc(Cl)s3)n2)cc1 | binding | competition with immobilised ligand | 1 µM | 3% |
| CNC(=O)[C@@H]1CC[C@@H](n2c(-c3ccc4cnccc4c3)nc3ccc(C(=O)NCc4cccc(C(N)=O)c4)cc32)C1 | binding | competition with immobilised ligand | 1 µM | 86% |
| COc1ccnn2ncc(-c3ccnc(N(C)C)n3)c12 | binding |  | 1 µM | 78% |
| O=C(Nc1c[nH]nc1C(=O)NC1CCNCC1)c1cc(F)cc(F)c1 | binding | competition with immobilised ligand | 1 µM | 100% |
| C[C@H](c1ccnc(Nc2nc3ccc(-c4cc(N(C)C)ncn4)cc3[nH]2)c1)N1CCN(C(=O)CC(F)(F)F)CC1 | cell-free assay | competition with immobilised ligand | 0.1 µM | 100% |
| O=C(NCCCN1CCOCC1)c1ccc(Nc2nccc(-c3cc4ccccc4s3)n2)cc1 | binding | competition with immobilised ligand | 1 µM | 37% |
| C=CC(=O)N1CCC(C(=O)NCC(=O)N2CCN(c3nc(-c4cnc(N)nc4C(F)F)nc(N4CCOCC4)n3)CC2)CC1 | binding | competition with immobilised ligand | 1 µM | 99% |
| N[C@H]1CCN(c2nccc(-c3cnn4ncccc34)n2)C1 | binding |  | 1 µM | 92% |
| O=c1nc(-c2ccccn2)sc2ccccc12 | binding | competition with immobilised ligand | 1 µM | 100% |
